Source: ChEMBL document CHEMBL4011622, “The Structure-Activity Relationship of a Tetrahydroisoquinoline Class of N-Methyl-d-Aspartate Receptor Modulators that Potentiates GluN2B-Containing N-Methyl-d-Aspartate Receptors” (J Med Chem, 2017)
One block for each compound: values may come before it. Active and inactive are the calls of the source. The rule behind the calls is not given here.

Columns and labels:
[1] = molecular target: T1, Glutamate NMDA receptor; Grin1/Grin2b (Rattus norvegicus, UniProt P35439+Q00960)
[2] = molecular target: T2, Glutamate NMDA receptor; Grin1/Grin2c (Rattus norvegicus) (UniProt P35439+Q00961); assay: Positive allosteric modulation of recombinant rat GluN1/GluN2C receptor expressed in xenopus laevis oocyte assessed as potentiation of glutamate and glycine-induced current response at 30 uM at holding potential -40mV by two electrode voltage clamp method relative to control
[3] = molecular target: T3, Ionotropic glutamate receptor NMDA 1/2D (Rattus norvegicus) (UniProt P35439+Q62645); assay: Positive allosteric modulation of recombinant rat GluN1/GluN2D receptor expressed in xenopus laevis oocyte assessed as potentiation of glutamate and glycine-induced current response at 10 uM at holding potential -40mV by two electrode voltage clamp method relative to control
Outline: (§1)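 Two-electrode voltage clamp at -40 mV, 23°C, pH 7.4 Ba²⁺ recording solution, on Xenopus oocytes expressing rat NMDA receptors. Currents were evoked by 100 µM glutamate plus 30 µM glycine, with compound co-applied (DMSO 0.05–0.5% final). […] Each compound used at least 4 oocytes from at least 2 frogs.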

[4] = molecular target: T4, Glutamate NMDA receptor; Grin1/Grin2b (Rattus norvegicus) (UniProt P35439+Q00960); assay: Positive allosteric modulation of recombinant rat GluN1/GluN2B receptor expressed in xenopus laevis oocyte assessed as potentiation of glutamate and glycine-induced current response at 30 uM at holding potential -40mV by two electrode voltage clamp method relative to control
[5] = molecular target: T2, Glutamate NMDA receptor; Grin1/Grin2c (Rattus norvegicus); assay: Positive allosteric modulation of recombinant rat GluN1/GluN2C receptor expressed in xenopus laevis oocyte assessed as potentiation of glutamate-induced current response at 30 uM at holding potential -40mV by two electrode voltage clamp method
Outline: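 Rat GluN1/GluN2C (modified GluN2C) expressed from injected mRNA in Xenopus oocytes; two-electrode voltage clamp at -40 mV, 23°C, recording solution pH 7.4 (90 NaCl, 1.0 KCl, 0.5 BaCl2, 0.005 EDTA, 10 HEPES, mM). Compound coapplied with 100 µM glutamate and 30 µM glycine; final DMSO 0.05-0.5%.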

[6] = molecular target: T4, Glutamate NMDA receptor; Grin1/Grin2b (Rattus norvegicus); assay: Positive allosteric modulation of recombinant rat GluN1/GluN2B receptor expressed in xenopus laevis oocyte assessed as potentiation of glutamate and glycine-induced current response at 30 uM at holding potential -40mV by two electrode voltage clamp method relative to control
Outline: as §1

[7] = molecular target: Glutamate receptor 1 (Rattus norvegicus) (UniProt P19490); assay: Positive allosteric modulation of recombinant rat GluA1 receptor expressed in xenopus laevis oocyte assessed as potentiation of glutamate-induced current response at 30 uM at holding potential -40mV by two electrode voltage clamp method relative to glutamate
[8] = Ratio of drug level in C57Bl/6 mouse brain to plasma at 10 mg/kg, ip after 4 hrs by LC/MS/MS analysis; format: ADME, organism-based
Outline: (§2)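 Male/female not stated; 30–35 g C57Bl/6 mice given 10 mg/kg i.p. at 1.25 mg/mL in 5% NMP/20% solutol/75% of 20% hydroxypropyl-β-cyclodextrin. Blood was taken by cardiac puncture into heparin and brains were collected at 0, 15, 30, 60, 120 and 240 min, three mice per time point. Plasma and brain homogenate (1:4 water) were acetonitrile-precipitated and quantified by LC-MS/MS against an 8-point duplicate standard curve.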

[9] = tested on: Brain; assay: Drug uptake in C57Bl/6 mouse brain at 10 mg/kg, ip after 15 to 30 mins by LC/MS/MS analysis; format: ADME, organism-based; conditions: in vivo, read-out: Drug uptake
Outline: as §2

[10] = molecular target: T3, Ionotropic glutamate receptor NMDA 1/2D (Rattus norvegicus); assay: Positive allosteric modulation of recombinant rat GluN1/GluN2D receptor expressed in xenopus laevis oocyte assessed as potentiation of glycine-induced current response at 30 uM at holding potential -40mV by two electrode voltage clamp method
[11] = Ratio of drug level in C57Bl/6 mouse brain to plasma at 10 mg/kg, ip after 15 mins by LC/MS/MS analysis; format: ADME, organism-based
Outline: as §2

[12] = tested on: Mus musculus; assay: Toxicity in C57Bl/6 mouse assessed as behavioral abnormalities at 10 mg/kg, ip; format: organism-based; conditions: in vivo
Outline: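 C57Bl/6 mice (30–35 g) were dosed at 10 mg/kg i.p. in 5% NMP/20% solutol/75% of 20% hydroxypropyl-β-cyclodextrin and observed for behavioral abnormalities after dosing.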

[13] = tested on: Liver; assay: Drug level in human liver microsomes treated with (3-chlorophenyl)(6-isopropoxy-1-((4-methoxyphenoxy)methyl)-3,4-dihydroisoquinolin-2(1H)-yl)methanethione at […] measured at 30 mins by LC/MS/MS analysis; format: ADME, microsome; conditions: 0.5 h
[14] = molecular target: T4, Glutamate NMDA receptor; Grin1/Grin2b (Rattus norvegicus); assay: Positive allosteric modulation of recombinant rat GluN1/GluN2B receptor expressed in xenopus laevis oocyte assessed as compound concentration required to show two fold increase in glutamate and glycine-induced current response at holding potential -40mV by two electrode voltage clamp method
[15] = Cmax in C57Bl/6 mouse plasma at 10 mg/kg, ip after 2 hrs by LC/MS/MS analysis; format: ADME, organism-based; design: dose 10 mg/kg, route intraperitoneal
Outline: as §2

[16] = molecular target: T4, Glutamate NMDA receptor; Grin1/Grin2b (Rattus norvegicus); assay: Positive allosteric modulation of recombinant rat GluN1/GluN2B receptor expressed in xenopus laevis oocyte assessed as potentiation of glutamate-induced current response at 30 uM at holding potential -40mV by two electrode voltage clamp method
[17] = molecular target: T2, Glutamate NMDA receptor; Grin1/Grin2c (Rattus norvegicus); assay: Positive allosteric modulation of recombinant rat GluN1/GluN2C receptor expressed in xenopus laevis oocyte assessed as compound concentration required to show two fold increase in glutamate and glycine-induced current response at holding potential -40mV by two electrode voltage clamp method
[18] = molecular target: T1, Glutamate NMDA receptor; Grin1/Grin2b; assay: Positive allosteric modulation of recombinant rat GluN1/GluN2B receptor expressed in xenopus laevis oocyte assessed as potentiation of glutamate and glycine-induced current response at holding potential -40mV by two electrode voltage clamp method
Outline: (§3)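 Two-electrode voltage clamp at -40 mV, 23°C, pH 7.4 Ba²⁺ recording solution, on Xenopus oocytes expressing rat NMDA receptors. Currents were evoked by 100 µM glutamate plus 30 µM glycine, with compound co-applied (DMSO 0.05–0.5% final). Each compound used at least 4 oocytes from at least 2 frogs.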

[19] = molecular target: Glutamate receptor ionotropic, kainate 2 (Rattus norvegicus) (UniProt P42260); assay: Positive allosteric modulation of recombinant rat GluK2 receptor expressed in xenopus laevis oocyte assessed as potentiation of glutamate-induced current response at 30 uM at holding potential -40mV by two electrode voltage clamp method relative to glutamate
[20] = molecular target: Ionotropic glutamate receptor NMDA 1/2D (Rattus norvegicus, UniProt P35439+Q62645); assay: Positive allosteric modulation of recombinant rat GluN1/GluN2D receptor expressed in xenopus laevis oocyte assessed as potentiation of glutamate and glycine-induced current response at holding potential -40mV by two electrode voltage clamp method
Outline: as §3

[21] = Drug uptake in C57Bl/6 mouse brain at 10 mg/kg, ip after 4 hrs by LC/MS/MS analysis; format: ADME, organism-based; conditions: read-out: Drug uptake
Outline: as §2

[22] = molecular target: T3, Ionotropic glutamate receptor NMDA 1/2D (Rattus norvegicus); assay: Positive allosteric modulation of recombinant rat GluN1/GluN2D receptor expressed in xenopus laevis oocyte assessed as compound concentration required to show two fold increase in glutamate and glycine-induced current response at holding potential -40mV by two electrode voltage clamp method
[23] = molecular target: T4, Glutamate NMDA receptor; Grin1/Grin2b (Rattus norvegicus); assay: Positive allosteric modulation of recombinant rat GluN1/GluN2B receptor expressed in xenopus laevis oocyte co-expressing GluN2A at 10 uM assessed as potentiation of glutamate and glycine-induced current response at holding potential -40mV by two electrode voltage clamp method relative to control
Outline: (§4)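 Triheteromeric GluN1/GluN2A/GluN2B receptors were expressed in oocytes using GluN2 subunits with modified intracellular domains controlling surface expression. Compound was tested at 10 µM by TEVC at -40 mV against maximally effective glutamate and glycine; n=14 oocytes.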

[24] = molecular target: Glutamate NMDA receptor; Grin1/Grin2c (Rattus norvegicus, UniProt P35439+Q00961); assay: Positive allosteric modulation of recombinant rat GluN1/GluN2C receptor expressed in xenopus laevis oocyte assessed as potentiation of glutamate and glycine-induced current response at holding potential -40mV by two electrode voltage clamp method
Outline: as §3

[25] = molecular target: T2, Glutamate NMDA receptor; Grin1/Grin2c (Rattus norvegicus); assay: Positive allosteric modulation of recombinant rat GluN1/GluN2C receptor expressed in xenopus laevis oocyte assessed as potentiation of glutamate and glycine-induced current response at 30 uM at holding potential -40mV by two electrode voltage clamp method relative to control
Outline: as §3

[26] = molecular target: Glutamate NMDA receptor; Grin1/Grin2a (Rattus norvegicus) (UniProt P35439+Q00959); assay: Positive allosteric modulation of recombinant rat GluN1/GluN2A receptor expressed in xenopus laevis oocyte co-expressing GluN2B assessed as potentiation of glutamate and glycine-induced current response at 10 uM at holding potential -40mV by two electrode voltage clamp method relative to control
[27] = molecular target: Ionotropic glutamate receptor NMDA1/2A/2B (Rattus norvegicus) (UniProt P35439+Q00959+Q00960); assay: Positive allosteric modulation of recombinant rat GluN1/GluN2A/GluN2B receptor expressed in xenopus laevis oocyte assessed as potentiation of glutamate and glycine-induced current response at 10 uM at holding potential -40mV by two electrode voltage clamp method relative to control
Outline: as §4

[28] = molecular target: T2, Glutamate NMDA receptor; Grin1/Grin2c (Rattus norvegicus); assay: Positive allosteric modulation of recombinant rat GluN1/GluN2C receptor expressed in xenopus laevis oocyte assessed as potentiation of glutamate and glycine-induced current response at 10 uM at holding potential -40mV by two electrode voltage clamp method relative to control; conditions: for Activity: 30 uM, in the assay text read “at 30 uM” for “at 10 uM”
Outline: as §1

[29] = molecular target: T4, Glutamate NMDA receptor; Grin1/Grin2b (Rattus norvegicus); assay: Positive allosteric modulation of recombinant rat GluN1/GluN2B receptor expressed in xenopus laevis oocyte assessed as potentiation of glutamate and glycine-induced current response at 10 uM at holding potential -40mV by two electrode voltage clamp method relative to control; conditions: 30 uM, in the assay text read “at 30 uM” for “at 10 uM”
Outline: as §1

[30] = molecular target: T3, Ionotropic glutamate receptor NMDA 1/2D (Rattus norvegicus); assay: Positive allosteric modulation of recombinant rat GluN1/GluN2D receptor expressed in xenopus laevis oocyte assessed as potentiation of glutamate and glycine-induced current response at 30 uM at holding potential -40mV by two electrode voltage clamp method relative to control
Outline: as §3

[31] = Drug metabolism in human liver microsomes assessed as UGT mediated drug metabolite formation by measuring parent compound half life at […] by LC/MS/MS analysis; format: ADME
[32] = Drug metabolism in human liver microsomes assessed as P450 mediated drug metabolite formation by measuring parent compound half life at […] by LC/MS/MS analysis; format: ADME

Glutamate receptor 1 (Rattus norvegicus), sequence (P19490 whole entry): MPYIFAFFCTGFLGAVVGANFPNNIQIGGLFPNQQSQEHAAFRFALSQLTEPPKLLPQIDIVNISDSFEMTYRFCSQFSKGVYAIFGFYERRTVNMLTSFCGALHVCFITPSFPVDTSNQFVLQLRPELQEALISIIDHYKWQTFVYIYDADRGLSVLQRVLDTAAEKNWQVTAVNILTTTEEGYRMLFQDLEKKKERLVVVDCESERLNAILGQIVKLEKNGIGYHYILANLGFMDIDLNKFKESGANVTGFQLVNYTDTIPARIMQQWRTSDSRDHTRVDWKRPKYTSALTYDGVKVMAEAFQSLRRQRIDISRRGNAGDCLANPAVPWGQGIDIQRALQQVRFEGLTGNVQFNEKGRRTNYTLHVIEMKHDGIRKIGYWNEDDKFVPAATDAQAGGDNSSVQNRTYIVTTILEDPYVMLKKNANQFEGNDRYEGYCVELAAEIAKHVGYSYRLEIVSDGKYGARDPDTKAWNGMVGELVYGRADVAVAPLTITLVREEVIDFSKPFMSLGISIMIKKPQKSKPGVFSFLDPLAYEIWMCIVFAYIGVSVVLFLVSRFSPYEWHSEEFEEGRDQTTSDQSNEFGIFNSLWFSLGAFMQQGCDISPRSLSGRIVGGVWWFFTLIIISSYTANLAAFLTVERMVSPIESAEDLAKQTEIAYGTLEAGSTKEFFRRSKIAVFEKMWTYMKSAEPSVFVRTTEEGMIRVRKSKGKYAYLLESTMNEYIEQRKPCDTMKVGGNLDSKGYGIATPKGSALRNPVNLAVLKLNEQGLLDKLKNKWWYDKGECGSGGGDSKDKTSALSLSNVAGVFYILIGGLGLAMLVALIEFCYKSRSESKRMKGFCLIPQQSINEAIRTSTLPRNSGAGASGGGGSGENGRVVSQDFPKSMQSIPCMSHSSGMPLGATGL
Glutamate receptor ionotropic, kainate 2 (Rattus norvegicus), sequence (P42260 whole entry): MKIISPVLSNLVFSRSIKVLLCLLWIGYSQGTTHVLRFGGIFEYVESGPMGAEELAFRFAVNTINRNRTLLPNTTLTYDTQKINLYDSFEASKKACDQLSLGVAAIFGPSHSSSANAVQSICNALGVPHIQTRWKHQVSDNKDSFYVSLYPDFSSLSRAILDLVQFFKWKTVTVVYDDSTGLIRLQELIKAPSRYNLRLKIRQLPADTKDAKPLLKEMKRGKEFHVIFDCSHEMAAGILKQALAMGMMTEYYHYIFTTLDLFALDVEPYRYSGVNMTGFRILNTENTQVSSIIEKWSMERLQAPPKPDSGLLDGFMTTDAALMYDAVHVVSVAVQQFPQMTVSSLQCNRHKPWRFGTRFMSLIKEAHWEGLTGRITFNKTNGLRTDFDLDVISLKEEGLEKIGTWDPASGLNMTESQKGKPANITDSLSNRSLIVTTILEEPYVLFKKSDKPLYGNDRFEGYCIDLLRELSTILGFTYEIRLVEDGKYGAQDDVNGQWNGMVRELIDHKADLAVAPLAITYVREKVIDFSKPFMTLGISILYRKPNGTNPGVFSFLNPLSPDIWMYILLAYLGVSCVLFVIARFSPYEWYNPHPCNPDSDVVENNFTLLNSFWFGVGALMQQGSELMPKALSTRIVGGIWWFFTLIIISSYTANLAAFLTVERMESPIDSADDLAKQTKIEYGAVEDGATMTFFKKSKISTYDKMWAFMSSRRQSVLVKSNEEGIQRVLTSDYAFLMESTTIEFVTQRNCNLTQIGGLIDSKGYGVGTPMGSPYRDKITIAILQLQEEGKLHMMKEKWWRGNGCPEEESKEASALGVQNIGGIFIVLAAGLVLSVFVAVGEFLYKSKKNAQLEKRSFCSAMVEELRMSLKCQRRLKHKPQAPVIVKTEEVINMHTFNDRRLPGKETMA

Structure (SMILES): COc1ccc(OCC2c3ccc(OC(C)C)cc3CCN2C(=O)c2cccc(Cl)c2)cc1 (centres undefined)
Activity [5]: inactive | Activity [6]: 195% | Emax [6]: 202% | Activity [7]: 106% | BPR [8]: 0.9 | concentration [9]: 700 nM | Activity [10]: inactive | BPR [11]: 0.7 | Activity [12]: Non-Toxic | Drug metabolism [13]: Metabolite_Detected | CD [14]: 64 µM | Cmax [15]: 1700 nM | Activity [16]: inactive | CD [17]: 4.6 µM | EC50 [18]: 5.2 µM | Activity [19]: 96% | EC50 [20]: 3000 nM | concentration at 4 h [21]: 400 nM | CD [22]: 4.9 µM

Structure (SMILES): CCOc1ccc(OC[C@@H]2c3ccc(OC(C)C)cc3CCN2C(=O)c2cccc(F)c2)cc1
Emax [6]: 204% | Activity [23]: 177% | EC50 [24]: 3600 nM | Activity [10]: 110% | CD [14]: 40 µM | Emax [25]: 128% | Activity [26]: 103% | EC50 [18]: 4.7 µM | Activity [27]: 136%

Structure (SMILES): CCOc1ccc(OCC2c3ccc(OC(C)C)cc3CCN2C(=O)c2cc(Cl)cc(Cl)c2)cc1 (centres undefined)
Activity [28]: 97% | Activity [3]: 80% | Activity [4]: 105%

Structure (SMILES): COc1ccc(OCC2c3ccc(OC(C)C)cc3CCN2C(=O)c2cccc(Br)c2)cc1 (centres undefined)
EC50 [24]: 1800 nM | Emax [29]: 204% | Emax ([28]; 10 uM): 286% | Activity [28]: 270% | Activity [3]: 312% | Emax [3]: 338% | EC50 [18]: 3.9 µM | EC50 [20]: 2600 nM

The remaining lines, values ahead:

EC50 [1]: 100 to 200 µM
Structure (SMILES): NCCCNCCCCNCCCN [SPERMINE]

Activity [2]: 110% | Activity [3]: 99% | Activity [4]: 108%
Structure (SMILES): COc1ccccc1OCC1c2ccc(OC(C)C)cc2CCN1C(=O)c1cccc(Cl)c1 (centres undefined)

Emax [6]: 213% | EC50 [24]: 420 nM | Emax [30]: 229% | CD [14]: 2.6 µM | Emax [25]: 225% | CD [17]: 1.1 µM | EC50 [18]: 0.49 µM | t1/2 [31]: 29 min | t1/2 [32]: 29 min | EC50 [20]: 430 nM | CD [22]: 0.8 µM
Structure (SMILES): COc1ccc(OCC2c3ccc(OC(C)C)cc3CCN2C(=S)c2cccc(Cl)c2)cc1 (centres undefined)
